Consider 27 compounds from ChEMBL document CHEMBL1141015, “Discovery of diacylphloroglucinols as a new class of GPR40 (FFAR1) agonists” (Bioorg Med Chem Lett, 2008).

pEC50: −log10 of the molar value. Active and inactive are the calls of the source. No cut-off for these calls is given here. Bounds are passed on as bounds.

As usually defined, the pEC50 is the negative decadic logarithm of the EC50, by convention in mol/L. High values mean a small EC50, low ones a large EC50.

Assay [1] has as its target T1, Free fatty acid receptor 1 (Homo sapiens, UniProt O14842). Briefly: Agonist activity at human GPR40 expressed in CHOK1 cells assessed as fold increase in calcium flux at 10 uM by fluorescence assay relative to control. In kind it is functional, cell-based. Particulars: CHO-K1. Summed up:
(§1)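 CHO K1 cells stably transfected with hGPR40 (vector pCDN), seeded 10,000 cells/well on poly-D-lysine plates, 48 h culture; loaded 1 h with 2.5 µM Fluo-4AM in 10 mM Hepes, 2.5 mM probenecid, HBSS pH 7.5, washed thrice, 37 °C; Ca²⁺ flux read on FlexStation as fold over control; mock-transfected CHO K1 cells run in parallel for specificity.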
(In general: A change in cytosolic calcium serves as a functional read-out for many receptors and channels.)

In assay [2] the target is T1, Free fatty acid receptor 1. Briefly: Agonist activity at human GPR40 expressed in CHOK1 cells assessed as effect on calcium flux at 10 uM by fluorescence assay. To be noted: CHO-K1. The assay is classed as functional, cell-based. The gist of the method:
as §1

Assay [3] deals with T1, Free fatty acid receptor 1. Kind of assay: Activity at human GPR40 expressed in CHOK1 cells assessed as inhibition of linoleic acid-induced calcium flux by fluorescence assay. In kind it is functional, cell-based. To be noted: CHO-K1.
For assay [4], the target named is T1, Free fatty acid receptor 1. Kind of assay: Agonist activity at GPR40 at 100 uM. The assay is classed as functional.
Assay [5] concerns the target T1, Free fatty acid receptor 1. Kind of assay: Agonist activity at GPR40 expressed in CHO cells by FLIPR assay. In kind it is functional, cell-based. Summed up: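 CHO-K1 cells stably transfected with hGPR40 (pCDN vector), seeded and grown 48 h, loaded 1 h with Fluo-4AM in 10 mM Hepes/Ca²⁺/2.5 mM probenecid HBSS pH 7.5, washed thrice, held at 37 °C. FlexStation calcium flux read as fold over control. EC50 from dose–response curves; efficacy as % of maximal linoleic acid response. Mock-transfected CHO-K1 run in parallel.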

For assay [6], the target named is T1, Free fatty acid receptor 1. Kind of assay: Agonist activity at GPR40. The assay is classed as functional.
The target in assay [7] is T1, Free fatty acid receptor 1. Kind of assay: Agonist activity at human GPR40 expressed in CHOK1 cells by fluorescence assay. In kind it is functional, cell-based, CHO-K1. The gist of the method:
as §1

The target in assay [8] is T1, Free fatty acid receptor 1. Briefly: Agonist activity at human GPR40 expressed in CHOK1 cells assessed as maximal response at 10 uM by fluorescence assay relative to linoleic acid. The assay is classed as functional, cell-based. Particulars: CHO-K1. Summed up:
as §1

In the next assay the test system is HIT-T15. Briefly: Induction of insulin secretion in Syrian golden hamster HIT-T15 cells at 10 uM. In kind it is functional, cell-based. To be noted: Mesocricetus auratus. Summed up:
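HIT-T15 hamster pancreatic cells treated with 10 µM compound; insulin secretion measured, with linoleic acid as reference.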

Assay [9] addresses Free fatty acid receptor 1 (Mus musculus, UniProt Q76JU9). Briefly: Agonist activity at mouse GPR40 expressed in HEK293 cells. In kind it is functional, cell-based.
For assay [10], the target named is T1, Free fatty acid receptor 1. Kind of assay: Activation at GPR40 expressed in HEK293 cells at 100 uM by calcium mobilization-based FLIPR assay. The assay is classed as functional, cell-based.

T1 sequence (O14842 whole entry): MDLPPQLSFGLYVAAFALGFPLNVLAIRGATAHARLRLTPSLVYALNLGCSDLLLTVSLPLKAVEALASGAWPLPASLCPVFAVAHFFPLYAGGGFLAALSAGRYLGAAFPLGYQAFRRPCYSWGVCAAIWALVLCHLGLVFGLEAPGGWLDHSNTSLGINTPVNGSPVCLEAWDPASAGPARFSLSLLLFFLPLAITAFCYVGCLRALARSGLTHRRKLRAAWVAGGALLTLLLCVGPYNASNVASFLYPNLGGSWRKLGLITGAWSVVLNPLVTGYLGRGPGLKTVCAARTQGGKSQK
Sequence of Free fatty acid receptor 1 (Mus musculus, UniProt Q76JU9) (Q76JU9 whole entry): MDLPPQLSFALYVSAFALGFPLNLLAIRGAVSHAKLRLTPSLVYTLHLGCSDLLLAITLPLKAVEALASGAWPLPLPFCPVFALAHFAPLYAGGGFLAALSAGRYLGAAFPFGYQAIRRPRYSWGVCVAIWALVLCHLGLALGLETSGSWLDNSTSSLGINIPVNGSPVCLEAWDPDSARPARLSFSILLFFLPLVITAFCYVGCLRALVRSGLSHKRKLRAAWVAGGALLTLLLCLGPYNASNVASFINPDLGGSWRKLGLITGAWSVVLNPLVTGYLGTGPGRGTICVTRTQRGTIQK

Regarding `CC(C)CC(=O)c1c(O)cc(O)cc1O`, in assay [1], the fold change (FC) was determined as 1.12. In addition, the result in assay [2] and in assay [3] was inactive.

For `CCCCCCCC(=O)c1c(O)cc(O)c(C(=O)CCCCCCC)c1O`, in assay [1], the fold change (FC) is 1.21. The result in [2] and in assay [3] was inactive.

For the compound `CC(C)CC(=O)c1c(O)c(Cc2c(O)c(C(=O)CC(C)C)c(O)c(C(=O)CC(C)C)c2O)c(O)c(C(=O)CC(C)C)c1O`, the fold change (FC) in [1] worked out at 1.11. Besides, the result in assay [2] and in assay [3] was inactive.

In the case of `CC(C)CC(=O)c1c(O)cc(O)c(C(=O)CCCC(=O)O)c1O`, in assay [1], the fold change (FC) amounted to 1. Further, the outcome in [2] and in assay [3] was inactive.

In turn, `Cc1cc(OCC2(C)COC2)cc(C)c1-c1cccc(COc2ccc(C3CC3C(=O)O)cc2)c1` (stereo unspecified) came in with an Activity in [4] of 119%.

In the case of `O=C(O)[C@H]1[C@@H]2Oc3cc(Oc4ccc(C(F)(F)F)cc4Cl)ccc3[C@@H]21`, the pEC50 in [5] is 10.00.

In the case of `CCCCCCCCCCCCCCCCCC(=O)c1c(O)cc(O)c(C(=O)CCCCCCCCCCCCCCCCC)c1O`, the fold change (FC) in assay [1] is 1.19. In addition, the result in [2] and in assay [3] was inactive.

Turning to `CCCCOc1cc(O)c(C(=O)CC(C)C)c(OCCCC)c1C(=O)CC(C)C`, the fold change (FC) in [1] worked out at 1.46. Further, the outcome in assay [2] and in assay [3] was inactive.

`O=C(O)CCc1ccc(OCc2ccc(CC(CCc3ccccn3)c3nc(-c4ccccc4)cs3)cc2)cc1` (stereo unspecified) gave a pEC50 in assay [6] of 7.72.

As for `CCCCc1c(O)c(C(=O)CC(C)C)c(O)c(C(=O)CC(C)C)c1O`, in assay [1], the fold change (FC) was found to be 2.12. In addition, the outcome in assay [2] was Active. The compound also had a pEC50 in [7] of 6.01. In assay [8], the Activity is 84.5%.

As to `O=C(CCl)c1c(O)cc(O)c(C(=O)CCl)c1O`, in [1], the fold change (FC) was found to be 1.21. For the same compound, the outcome in [2] and in [3] was inactive.

`CCCCOc1cc(O)c(C(=O)CC(C)C)c(O)c1C(=O)CC(C)C`: the fold change (FC) in assay [1] was 1.02. Moreover, the outcome in assay [2] and in [3] was inactive.

For `CCCCCCCCCCCC(=O)c1c(O)cc(O)c(C(=O)CCCCCCCCCCC)c1O` [DIDODECANOYLPHLOROGLUCINOL], the fold change (FC) in assay [1] is 2.33. Moreover, the outcome (in [2]; with HIT-T15) was Active. Besides, the pEC50 in assay [7] was 7.15. In addition, in assay [8], the Activity amounted to 100%.

Take `CC(C)CC(=O)c1c(O)cc(O)c(C(=O)CC(C)C)c1O`: in assay [1], the fold change (FC) stood at 1.89. In addition, the result (in assay [2]; in the assay with HIT-T15) was Active. Moreover, in assay [7], the pEC50 was 5.22. Also, in assay [8], the Activity was 102%.

As to `CCCCCCCCC1SC(=O)NC1=O` (stereo unspecified), in [9], the pEC50 was 5.10.

Take `O=C(O)CCCC(=O)c1c(O)cc(O)cc1O`: the fold change (FC) in [1] was 1. For the same compound, the outcome in [2] and in [3] was inactive.

`CCCCCCCCCCCCCCCC(=O)c1c(O)cc(O)c(C(=O)CCCCCCCCCCCCCCC)c1O`: in assay [1], the fold change (FC) was 1.02. In addition, the result in [2] and in assay [3] was inactive.

As to `Cc1cccc(C)c1-c1cccc(COc2ccc(Cn3oc(=O)[nH]c3=O)cc2)c1`, the pEC50 in assay [6] was 6.59.

Consider `O=C(O)CCc1ccc2oc(Nc3cccc(Cl)c3Cl)nc2c1`, for which the Activity in assay [10] was 111%.

In the case of `CCCCOc1ccc(C)cc1-c1ccc(COc2ccc3c(c2)CCC[C@H]3CC(=O)O)cc1`, the pEC50 in assay [5] was > 7.00.

As to `CC(C)C(=O)c1c(O)cc(O)c(C(=O)C(C)C)c1O`, in assay [1], the fold change (FC) came out at 2.31. Also, the outcome (in [2]; in the assay with HIT-T15) was Active. In [7], this compound had a pEC50 of 5.10. In assay [8], the Activity was determined as 88.7%.

As for `CC#CC(CC(=O)O)c1ccc(OC2CCc3cc(-c4cccs4)ccc32)cc1` (stereo unspecified), in assay [6], the pEC50 is 8.00.

Regarding `CCCCOc1cc(OCCCC)c(C(=O)CC(C)C)c(O)c1C(=O)CC(C)C`, the fold change (FC) in assay [1] came out at 1.35. The result in [2] and in assay [3] was inactive.

Take `O=C(O)CCCCCCCNc1ncc(-c2ccccc2)c(-c2ccccc2)n1`: the Activity in assay [10] was 104%.

For the compound `O=C(/C=C/C(=O)c1c(O)cc(O)cc1O)c1c(O)cc(O)cc1O`, the fold change (FC) in assay [1] was found to be 1.01. The result in assay [2] and in assay [3] was inactive.

As to `CCCCC/C=C\C/C=C\CCCCCCCC(=O)O` [LINOLEIC ACID], the pEC50 in assay [6] and in [7] was 6.27 in each case. Also, the fold change (FC) in assay [1] amounted to 2.55. In addition, the result in [2] was Active.

Regarding `CC(C)CC(=O)c1c(O)cc(OCCO)c(C(=O)CC(C)C)c1O`, the fold change (FC) in [1] stood at 1.02. The outcome in assay [2] and in assay [3] was inactive.
